How the values were obtained:
[1] = melting temperature; fluorescence melt of hairpins on a sequencing array, two-state fit, raised by 9.35 °C to match UV melts; details: sodium 0.088 M
Method in brief: (§1)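 Melting temperature and folding enthalpy were derived from bootstrapped two-state fits. The fitted temperatures were raised by 9.35 °C to agree with UV melts, and four replicates were combined by inverse variance. The underlying data were Cy3 fluorescence images of library hairpins, with annealed Cy3 and quencher oligos, on a sequenced MiSeq flow cell in 50 mM Na-HEPES pH 8.0, 25 mM NaCl, taken in 2.5 °C steps up to 60 °C, normalised to pre-quench Cy3 and to control constructs.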

[2] = folding enthalpy; higher = less favourable; fluorescence melt of hairpins on a sequencing array, two-state fit; details: sodium 0.088 M
Method in brief: as §1

Sequence | Tm [1] | folding enthalpy [2]
GACCACGAAAGTGGGGTC ((((((....)))..))) | 61.2 °C | -13.2 kcal/mol
GAGCACGAAAGTGTCCTC ((((((....)))..))) | 35.2 °C | -12.9 kcal/mol
GGAACCGAAAGGTGTTCC ((((((....)))..))) | 40.5 °C | -17.6 kcal/mol
GCTACCGAAAGGTATAGC ((((((....)))..))) | 44.4 °C | -18.2 kcal/mol
CGACACGGAAACGTTTCG (((.(((....))).))) | 44.8 °C | -33.7 kcal/mol
TCGCAGAAATGCGA (((((....))))) | 54.4 °C | -17.1 kcal/mol
GGCAGCGAAAGCTATGCC ((((((....)))..))) | 55.3 °C | -28.7 kcal/mol
GCACCCGAAAGGGTTGC ((((((....))).))) | 63.3 °C | -22.5 kcal/mol
GCATGCGAAAGCAGGTGC ((((((....)))..))) | 51.1 °C | -23.2 kcal/mol
GTTGATACGAAAGTAAAC (((..(((....)))))) | 25.8 °C | -8.92 kcal/mol
GCTTAGGGAAACCCAAGC ((((.((....)).)))) | 44 °C | -26.7 kcal/mol
GGACTTCGAAAGAAATCC (((.(((....))).))) | 37.3 °C | -26.6 kcal/mol
GCGACAACTCGC ((((....)))) | 41.7 °C | -21.2 kcal/mol
GCCCCAGGAAACTGGGAC (.(((((....))))).) | 46.1 °C | -15.6 kcal/mol
GTCCCAACGAAAGTTGAC (((..(((....)))))) | 25 °C | -9.31 kcal/mol
GGACTGGGAAACCAATCC (((.(((....))).))) | 36 °C | -28 kcal/mol
GATCCCTCGTGGGATC ((((((....)))))) | 62.2 °C | -40.2 kcal/mol
GAGAGCGAAAGCTTGCTC ((((((....)))..))) | 35.5 °C | -10.4 kcal/mol
GAATACGAAAGTATATTC ((((((....)))..))) | 26.8 °C | -15.9 kcal/mol
CGTTCCGGAAACGGCACG (((.(((....))).))) | 48.5 °C | -34.9 kcal/mol
GGGTACGGAAACGTATCC ((.((((....)))).)) | 51.8 °C | -30.1 kcal/mol
GATCGGTAGACCGATC ((((((....)))))) | 57 °C | -41.1 kcal/mol
GCCCCCGAAAGGGTAGGC ((((((....)))..))) | 55.9 °C | -23.3 kcal/mol

Sequence | Tm [1] | folding enthalpy [2]
CGTTCGAAAGAACG (((((....))))) | 58.2 °C | -30.6 kcal/mol
GACAGACGAAAGTCGTC (((.(((....)))))) | 53 °C | -17.8 kcal/mol
GCCTAGCGAAAGCACGGC (((..((....))..))) | 54.9 °C | -20.3 kcal/mol
GAAGCGGAAACGCTTC ((((((....)))))) | 67.6 °C | -33.6 kcal/mol
GATCCTCATTAGGATC ((((((....)))))) | 51.1 °C | -33.8 kcal/mol
GATCGCCGCCGCGATC ((((((....)))))) | 66.6 °C | -36 kcal/mol
GACTCGCGAAAGCGTGTC (((.(((....))).))) | 63.3 °C | -27.1 kcal/mol
GCTTTGCGAAAGCTCAGC (((..((....))..))) | 44.3 °C | -14.4 kcal/mol
GCTTTGGGAAACCAGAGC (((.(((....))).))) | 48 °C | -27 kcal/mol
GATCAGAAATCTGATC ((((((....)))))) | 46 °C | -35.2 kcal/mol
GGTCAGCGAAAGCTACC (((.(((....)))))) | 47.5 °C | -16.7 kcal/mol
GCCCCCGAAAGGGTGGGC ((((((....)))..))) | 63.2 °C | -27.8 kcal/mol
GCACAAGGAAACCTGTGC (((((.(....).))))) | 50.5 °C | -34 kcal/mol
GTCCTCGAAAGAGGAGAC ((((((....)))..))) | 47.8 °C | -10.2 kcal/mol
GATCCTGAACAGGATC ((((((....)))))) | 59.9 °C | -38.4 kcal/mol
GAACGCGAAAGCGTATTC ((((((....)))..))) | 35.8 °C | -7.69 kcal/mol
GTGGCTGGAAACAGTCAC (((.(((....))).))) | 55.1 °C | -36.9 kcal/mol
GTAAGCGAAAGCTCTAC ((((((....))).))) | 32.2 °C | -11.9 kcal/mol
GTTACCCGAAAGGGCAAC (((.(((....))).))) | 47.3 °C | -24.4 kcal/mol
GTTGTTTCGAAAGAAAAC (((..(((....)))))) | 41.8 °C | -32.9 kcal/mol
GTAAAACGAAAGTTGTAC (((.(((....))).))) | 35.3 °C | -20.4 kcal/mol
GTGCTCGAAAGAGCTCAC ((((((....)))..))) | 42.8 °C | -10.8 kcal/mol
GAGAGTGAAAACTCTC ((((((....)))))) | 53.9 °C | -32.1 kcal/mol
